In ChEMBL document CHEMBL4513216, “Probing the Open Global Health Chemical Diversity Library for Multistage-Active Starting Points for Next-Generation Antimalarials” (ACS Infect Dis, 2020):

assay: Toxicity liver stage against HepG2, at 10uM; format: cell-based; set-up: test concentration 10 uM, cell line HepG2-A16-CD81EGFP; details: human, HepG2-A16-CD81EGFP cells; read-out: INHIBITION
Method in brief: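 Uninfected HepG2-A16-CD81EGFP cells, 3 × 10^3 per well, 1536-well, plated on prespotted compound at 10 μM final, parasite-free screening media added to match infected plates; puromycin 10 μM positive, DMSO 0.5% negative; run in parallel with 48 h PbLuc assay at 37 °C, 5% CO2; viability by CellTiter-Glo luminescence, normalized to controls.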

| Compound | cytotoxicity at 10 µM [%] |
| --- | --- |
| O=c1c2ccccc2nc2n1CCC2O (configuration not stated) | 7.68 |
| CN(C)C(=O)C1CCCN1c1ncnc2ccsc12 (configuration not stated) | 4.04 |
| CC1=C[C@@H](CN2CCC(CO)CC2)[C@H](C(C)C)C[C@H]1Cc1nnc(C)o1 | 8.24 |
| CC(C)CN1C[C@@H]2OCC(=O)N(c3ccccc3)[C@@H]2C1 | 1.08 |
| CNC(=O)C(C)(C)N1CCC[C@H]1C(=O)NCC1CC1 | 2.05 |
| COCc1nnc(NC(=O)c2cn(C(C)C)c3ccc(OC)cc23)s1 | -5.86 |
| Cn1ccc2cc(C(=O)NC3CCS(=O)(=O)C3)ccc21 (configuration not stated) | 0.979 |
| OC1CN(c2nc3c(C(F)(F)F)cccc3s2)C1 | -8.37 |
| CCCc1nnsc1C(=O)NCC1CCN(c2ncccn2)CC1 | 10.6 |
| COc1ccc(S(=O)(=O)NCCC(O)c2ccoc2)c(C)c1 (configuration not stated) | -0.608 |
| Cc1ccc(N2CCC3(CCN(Cc4ccccn4)CC3)CC2)nn1 | 7.37 |
| c1c(CN2CCCCC2)nc2n1CCN(CC1CC1)C2 | -113 |
| O=S(=O)(C1CC1)N1CCOC2(COCCN(c3ncccn3)C2)C1 (configuration not stated) | 8.55 |
| O=C(CC1CC1)N1CCC2(CC(=O)N(c3cccc(F)c3)C2)C1 (configuration not stated) | -148 |
| Cc1nc(N(C)C)nc2c1COCC21CCN(C(=O)C2CC2)C1 (configuration not stated) | 4.27 |
| Cn1ccnc1CN1CC2(CCN(Cc3ccncc3)C2)C1 | -5.76 |
| CCN1C[C@H]2CCN(c3ncccn3)CC[C@H]2S1(=O)=O | -7.08 |
| CCOCC(=O)N1CCCn2c(nnc2Cn2cccc2)C1 | -130 |
| COCC1c2c(cnn2C)CCN1Cc1ccsc1 (configuration not stated) | -13.3 |
| O=C(CSc1nnc2n1N=CN(c1ccccc1)C2)c1ccccc1 | 9.11 |
| COc1ccc(OC)c(NC(=O)c2nc3ccccc3n(C)c2=O)c1 | -4.71 |
| CC(C)(C)n1ncc2c1NC(=O)CC2c1ccc(OCC(N)=O)cc1 (configuration not stated) | 20.6 |
| CCS(=O)(=O)Nc1ccc(C(=O)NCCCN2CCCC2)cc1 | 1.83 |

| Compound | cytotoxicity at 10 µM [%] |
| --- | --- |
| CC(C)N1CCOCC2(CN(Cc3ccco3)CCO2)C1 (configuration not stated) | -7.53 |
| COc1ncccc1C(=O)N1CC[C@H]2C[C@@H](C)O[C@@H]2C1 | -7.63 |
| O=C1[C@H]2CCCC[C@H]2C(=O)N1c1cnn(Cc2cccc(F)c2)c1 | -5.24 |
| Cc1cc(C(=O)N(C)C)nc(C2(C)CCCN2c2ccnc(C)n2)n1 (configuration not stated) | -7.49 |
| CNC(=O)C1(CCCc2ccccn2)CN(Cc2nccn2C)C1 | -1.23 |
| CC(=O)N1CCC(c2nccnc2CNC(=O)c2cc[nH]n2)CC1 | -6.27 |
| O=C(CN1CCNC1=O)NCc1ccc2sccc2c1 | 5.05 |
| O=C(C1CCCC1)N1CCOc2cccc(F)c21 | -2.54 |
| O=C(Cc1cccc(F)c1F)NS(=O)(=O)c1ccc(Cl)cc1F | -6.11 |
| CN(C)Cc1ccccc1NC(=O)c1ccc(C#N)cc1 | 4.2 |
| Cc1nc2n(n1)CC(NCc1nc(-c3cccs3)no1)CC2 (configuration not stated) | -1.66 |
| CCCN(CC)Cn1ncc2cn(-c3ccccc3)nc2c1=O | 1.44 |
| CC(C)(C)CCS(=O)(=O)NCCc1csc(N2CCCC2)n1 | 8.37 |
| Cc1cccc2c1OCCC2NCc1c(C(C)C)nn(C)c1N(C)C (configuration not stated) | 0.423 |
| O=C(NC1CC1)c1cnc2n1CCCC2 | -6.81 |
| CN(C)C1CCCN(C(=O)NCCC(=O)N2CCCCCC2)C1 (configuration not stated) | -6.45 |
| CN(Cc1cc(Br)cn1C)C(=O)c1ccon1 | -3.33 |
| Cc1cc(C(=O)NC(CC(C)C)C(=O)Nc2cc[nH]n2)c(C)o1 (configuration not stated) | -11.7 |
| CC1CN(C(=O)c2ccnc(-n3cncn3)c2)c2ccccc2S1 (configuration not stated) | -5.69 |
| COC(=O)c1cc(NS(=O)(=O)c2cn(C)cn2)c(F)cc1F | 14.8 |
| O=C(CCCc1ccccn1)N1CCC(Nc2cccnn2)CC1 | -9.73 |
| O=C(NCC1CC1)c1cc(Cl)c2c(c1)OCCCO2 | 0.344 |
| CCCN1CCN(C(=O)c2cnn(-c3ccccc3F)c2)CC1 | 0.313 |

| Compound | cytotoxicity at 10 µM [%] |
| --- | --- |
| COC(=O)c1ccc(NC(=O)[C@@H]2CCCN2C(=O)c2ccco2)s1 | -3.45 |
| CCc1cnc(CN(C)C2CCN(CCNS(=O)(=O)CC)C2)o1 (configuration not stated) | 8.94 |
| NC(=O)c1cnc(NC2CCC(c3ccccc3)CC2)c(Cl)c1 (configuration not stated) | 27.2 |
| Cc1ccc(OCC(=O)Nc2cnccc2SCCCO)cc1C | -2.35 |
| Cc1c(-c2nc(-c3cccc(CN4CCOCC4)c3)no2)cnn1C | -0.988 |
| Cn1cc(C#N)cc1C(=O)NC1(C#N)CCSCC1 | -7.23 |
| Cn1cnnc1Sc1ccc(NC(=O)C2CC2)cc1Cl | 0.118 |
| O=C(c1cccc2cc[nH]c12)N1CCC2(CCOC2)C1 (configuration not stated) | -152 |
| CC1CN(C(=O)NCCc2nc(C(C)C)no2)CCO1 (configuration not stated) | -0.745 |
| Cc1nc(S(=O)(=O)CCn2cccn2)n(C2CCCC2)c1C | -0.829 |
| CCN(Cc1nc(Cc2ccccc2)no1)C1CC1 | 6.26 |
| N#Cc1c(F)cccc1N1CCCC(C(=O)Nc2nncs2)C1 (configuration not stated) | 4.48 |
| CC1(C)Cc2ccc(C(=O)NC3CCOCC3)c(O)c2O1 | -7.92 |
| COCCN(C(=O)c1cc(-c2ccc(C)s2)[nH]n1)C1CC1 | 11.6 |
| NC(=O)CN(C(=O)Cc1ccc(C(F)(F)F)cc1)C1CCCC1 | -3.41 |
| CC(C)C(C(=O)NCc1ccccc1-n1cccn1)N(C)C (configuration not stated) | -3.17 |
| CC(c1ccccc1)N(C)C(=O)Cn1cc(NC(=O)C(C)(C)C)cn1 (configuration not stated) | 4 |
| COc1ccc(C(C)=O)c(OCC(=O)NC(C)c2ccc(F)cc2)c1 (configuration not stated) | 2.68 |
| O=C(NCCCn1cccn1)C1(c2ccc(F)cc2)CC1 | -6.13 |
| Cc1ccc(-c2cc(C(=O)NC(C)C(=O)N3CCCCC3)on2)cc1 (configuration not stated) | -7.17 |
| COc1cccc(NC(=O)N(CCO)Cc2ccsc2)c1 | -9.87 |
| CCS(=O)(=O)CCn1ccc(NC(=O)CCc2cccc(C)c2)n1 | 2.94 |
| Cn1nc(CN2CCCCC2)c2c1CN(C(=O)c1cccc(Cl)c1)C2 | -1.35 |

| Compound | cytotoxicity at 10 µM [%] |
| --- | --- |
| CN1CSC[C@H]1C(=O)N1CCC(Cc2ccccc2F)CC1 | 1.01 |
| O=C(Nc1cnn(CC(=O)N2CCCO2)c1)c1ccccc1 | -0.134 |
| Cc1cc(C)c2c(NCc3nncn3C3CCCCC3)ncnc2n1 | -0.404 |
| O=C(CN1CCOCS1(=O)=O)NCc1ccccc1 | 1.09 |
| OC1(CNCCc2nc3c(s2)CCCC3)CCNC1 (configuration not stated) | 1.44 |
| COCCN1CCN(C(=O)c2ccccc2C(C)=O)[C@H]2CS(=O)(=O)C[C@H]21 | -5.95 |
| CN(C)CCNc1cc(-c2ncccc2O)c2cc[nH]c2n1 | 7.28 |
| CC(C)c1nc(CN(C)C(=O)c2ccc3c(c2)OCO3)cs1 | -1.1 |
| Cc1cc(NC2CCC(=O)N(C)C2)n2nccc2n1 (configuration not stated) | -0.714 |
| Cc1csc(N2CCC(CCN3CCCC3=O)CC2)n1 | -5.7 |
| Cc1nonc1CC(=O)N1CCC2(CCCN(C3CCOCC3)C2=O)C1 (configuration not stated) | -95.3 |
| COc1cnc(N2CCCN(c3ccc(F)cc3)CC2)nc1 | -10.6 |
| Cc1cc(S(=O)(=O)NCC2CNCCOC2)c(C)cc1Cl (configuration not stated) | -0.708 |
| Cc1ccc(NC2(C(=O)NCCCc3c(C)n[nH]c3C)CCCC2)cc1 | -10.1 |
| O=C(CCC(=O)N1CCC(OCc2cccnc2)CC1)c1ccccc1 | -3.33 |
| CCCNC(=O)N1CCc2ccc(S(=O)(=O)N3CCOCC3)cc2C1 | -2.56 |
| CN(C)C(=O)c1ccc2c(c1)N(C)C(CC(=O)NCc1ncc[nH]1)CO2 (configuration not stated) | -5.93 |
| CCOC(=O)CC1CCCCN1C(=O)c1cc(C)oc1C (configuration not stated) | 5.44 |
| CC(C)c1cc(-c2nn3c(C(C)C)nnc3s2)[nH]n1 | 0.999 |
| CC(=O)NCCNc1nccc(CCC(F)(F)F)n1 | -146 |
| CC(C)CCN1CCNC(=O)C1CC(=O)N1CCc2sccc2C1 (configuration not stated) | -7.01 |
| CCCN(CCO)C(=O)C1CCC(=O)N(CCc2ccc(Cl)cc2)C1 (configuration not stated) | -12.5 |
| O=C(c1ccc2[nH]c(=O)[nH]c2c1)N1CCC(Nc2cccnn2)CC1 | 0.00528 |

| Compound | cytotoxicity at 10 µM [%] |
| --- | --- |
| c1cnn(CC2CCCCN2Cc2noc(C3CC3)n2)c1 (configuration not stated) | -3.48 |
| CC(C)c1noc(CCC(=O)NC(C)c2ccccn2)n1 (configuration not stated) | -5.86 |
| CNc1nc(CNC(=O)Nc2cc(Cl)ccc2F)cs1 | -6.95 |
| Cc1cccc(C)c1OCCNC(=O)C(C)n1cncn1 (configuration not stated) | -1.46 |
| Cc1cnn(CC2CCCN2CC(=O)NC2CCN(C3CC3)CC2)c1 (configuration not stated) | 0.109 |
| O=C(Cc1csc(-c2ccsc2)n1)N1CCN(c2cnccn2)CC1 | -7.12 |
| CC(C)(C)c1nc(CN2CCCC(c3noc(C4CC4)n3)C2)no1 (configuration not stated) | -14.4 |
| Cc1nn(C)c(N(C)C)c1CNC(C)COc1ccc(F)cc1F (configuration not stated) | -9.78 |
| Cc1nc(CN(C)C2CCN(CCc3ccccn3)C2)no1 (configuration not stated) | -3.85 |
| Cn1cnnc1C1CCCN(C(=O)NCCc2ccccn2)C1 (configuration not stated) | -21.5 |
| CC(C)NC(=O)N1CCc2c(CNc3ncccn3)cncc2C1 | 5.83 |
| CS(=O)(=O)NCCNCc1ccc(Br)s1 | -3.04 |
| CCN1CCn2c(C)cnc2C12CCN(C(=O)C(C)C)CC2 | 3.06 |
| CN1CC(=O)N(c2ccsc2)CC12CCN(S(=O)(=O)c1ccccc1)C2 (configuration not stated) | 1.5 |
| c1cnn(CCCO[C@@H]2CN(C3CCOCC3)[C@@H]3CCCO[C@@H]32)c1 | 4.56 |
| Cc1noc(C)c1CN1CCC2(CC1)CN(c1ccccn1)CCO2 | -3 |
| O=C(c1cccs1)N1CCC[C@]2(C[C@@H](OCc3ccncc3)CO2)C1 | 7.92 |
| CCc1ccc(CN2CCC3(CCCN(C(=O)c4cnccn4)C3)C2)o1 (configuration not stated) | -127 |
| Cn1cc(CNC2CC3(CCN(CC4CC4)CC3)c3ccccc32)cn1 (configuration not stated) | -8.22 |
| Cc1cccc(CN2C[C@@H]3COC[C@]3(COc3cccnc3)C2)n1 | 11.4 |
